Target: Melanocyte-stimulating hormone receptor (Mus musculus, UniProt Q01727)
Test: In vitro binding affinity for the melanoma receptor was determined in the murine melanoma B16/F1 cell line
Summary of the method: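 Competitive displacement on B16/F1 cells seeded at 0.2 million/well and attached overnight. They were rinsed twice with PBS/0.2% BSA and lysed in 1.0 M NaOH. Cell-bound radioactivity was counted and IC50 fitted.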

Sequence of Melanocyte-stimulating hormone receptor (Q01727 whole entry): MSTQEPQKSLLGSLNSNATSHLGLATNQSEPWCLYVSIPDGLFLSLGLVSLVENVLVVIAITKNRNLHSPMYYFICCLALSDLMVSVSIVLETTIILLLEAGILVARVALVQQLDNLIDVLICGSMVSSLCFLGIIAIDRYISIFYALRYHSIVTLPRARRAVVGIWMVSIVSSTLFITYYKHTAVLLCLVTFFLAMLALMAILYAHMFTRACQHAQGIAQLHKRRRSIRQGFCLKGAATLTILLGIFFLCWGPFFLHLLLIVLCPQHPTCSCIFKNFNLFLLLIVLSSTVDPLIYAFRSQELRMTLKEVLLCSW

Row | IC50 | SMILES
1 | 2.1 nM | CC(C)C(NC(=O)C1CCCN1C(=O)C(CCCNC(=N)N)NC(=O)C1NC(=O)C(Cc2c[nH]c3ccccc23)NC(=O)C(CCCNC(=N)N)NC(=O)[C@H](Cc2ccccc2)NC(=O)C(Cc2cnc[nH]2)NC(=O)C(CCC(=O)O)NC(=O)C2[S][ReH]3([OH])([S]1)[S]C(NC(=O)CN1CCN(CC(=O)O)CCN(CC(=O)O)CCN(CC(=O)O)CC1)C(=O)[N]23)C(N)=O (stereo partly drawn) [DOTA-ReCCEHdFRWCRPV-NH2]
2 | 3.3 nM | CC(=O)NC(CCCCNC(=O)CN1CCN(CC(=O)O)CCN(CC(=O)O)CCN(CC(=O)O)CC1)C(=O)NC1[S][ReH]23([OH])[S]C(C(=O)NC(CCCCNC(=O)OCc4ccccc4)C(=O)N4CCCC4C(=O)NC(C(N)=O)C(C)C)NC(=O)C(Cc4c[nH]c5ccccc45)NC(=O)C(CCCNC(=N)N)NC(=O)[C@H](Cc4ccccc4)NC(=O)C(Cc4cnc[nH]4)NC(=O)C(CCC(=O)O)NC(=O)C([S]2)[N]3C1=O (stereo partly drawn) [Ac-Lys(DOTA)-ReCCEHdFRWCKPV-NH2]
3 | 1.2 nM | CC(C)C(NC(=O)C1CCCN1C(=O)C(CCCCN)NC(=O)C1NC(=O)C(Cc2c[nH]c3ccccc23)NC(=O)C(CCCNC(=N)N)NC(=O)[C@H](Cc2ccccc2)NC(=O)C(Cc2cnc[nH]2)NC(=O)C(CCC(=O)O)NC(=O)C2[S][ReH]3([OH])([S]1)[S]C(NC(=O)CN1CCN(CC(=O)O)CCN(CC(=O)O)CCN(CC(=O)O)CC1)C(=O)[N]23)C(N)=O (stereo partly drawn) [DOTA-ReCCEHdFRWCKPV-NH2]

— BindingDB's records for doi:10.1021/jm010408m (University of Missouri-Columbia, 2002)
